The species entered for assay [1] is Homo sapiens. In words: Binding affinity to human telomeric DNA sequence assessed as stabilization of G-quadruplex at 10 uM by thermal denaturation. The gist of the method: (§1)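 Fluorescence melting in a LightCycler of 0.25 µM telomeric oligonucleotide HTS (5'-FAM, 3'-methyl red) in LiP buffer (10 mM LiOH, 50 mM KCl, pH 7.4 with H3PO4). Samples were denatured at 95 °C for 5 min, then cooled and reheated at 0.5 °C/min in 1 °C steps with 2 min equilibration per step. Excitation 488 nm, emission 520 nm. ΔTm was taken relative to ligand-free DNA.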

Assay [2] is filed under the species Homo sapiens. Briefly: Binding affinity to human telomeric DNA sequence assessed as stabilization of G-quadruplex at 1 uM by thermal denaturation. The gist of the method:
as §1

In assay [3] the target is DNA polymerase I, thermostable (Thermus aquaticus, UniProt P19821). Briefly: Inhibition of Taq polymerase. The gist of the method:
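PCR with 2.5 ng pBR322 template and primers Tup/Tdown (0.5 µM) amplifying plasmid bases 906-1064. Compounds tested from 20 nM to 40 µM. Run 25 cycles of 94 °C, 65 °C and 72 °C (30 s each). Products resolved on 2% agarose in TBE and stained with ethidium bromide.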

Assay [4] concerns the target Telomerase reverse transcriptase (Homo sapiens, UniProt O14746). In words: Inhibition of telomerase in human JR8 cells by TRAP assay. Format: cell-based. In outline: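 Telomerase source was a CHAPS lysate of exponentially growing JR8 cells (500 ng protein per reaction). Elongation 30 min at 30 °C, then 30 PCR cycles. Products run on 10% PAGE with phosphorimager read-out, in triplicate. Drug levels kept below those inhibiting Taq.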

A further assay deals with HeLa. In words: Cytotoxicity against human HeLa cells expressing telomerase after 96 hrs by MTT assay. The assay is classed as functional, cell-based. In outline: (§2)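 Cells grown in DMEM with 10% heat-inactivated FCS, penicillin/streptomycin, 37 °C, 5% CO2. Plated at 10000 cells/well and left overnight, then exposed to eight serial dilutions in triplicate for 96 h. MTT added to 0.8 mg/mL final for 2 h, formazan dissolved in DMSO, absorbance read at 540 nm. IC50 from sigmoidal dose-response fits.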
In general terms: Tetrazolium dyes change colour on reduction, which living cells bring about.

Assay [5] in a line: Cytotoxicity against human 293T cells expressing telomerase after 96 hrs by MTT assay. Format: cell-based. The following applies: HEK-293T. In outline:
as §2

The values below come from ChEMBL document CHEMBL1140074, “Aminoacyl-anthraquinone conjugates as telomerase inhibitors: synthesis, biophysical and biological evaluation” (J Med Chem, 2008).

DNA polymerase I, thermostable, sequence (P19821 whole entry): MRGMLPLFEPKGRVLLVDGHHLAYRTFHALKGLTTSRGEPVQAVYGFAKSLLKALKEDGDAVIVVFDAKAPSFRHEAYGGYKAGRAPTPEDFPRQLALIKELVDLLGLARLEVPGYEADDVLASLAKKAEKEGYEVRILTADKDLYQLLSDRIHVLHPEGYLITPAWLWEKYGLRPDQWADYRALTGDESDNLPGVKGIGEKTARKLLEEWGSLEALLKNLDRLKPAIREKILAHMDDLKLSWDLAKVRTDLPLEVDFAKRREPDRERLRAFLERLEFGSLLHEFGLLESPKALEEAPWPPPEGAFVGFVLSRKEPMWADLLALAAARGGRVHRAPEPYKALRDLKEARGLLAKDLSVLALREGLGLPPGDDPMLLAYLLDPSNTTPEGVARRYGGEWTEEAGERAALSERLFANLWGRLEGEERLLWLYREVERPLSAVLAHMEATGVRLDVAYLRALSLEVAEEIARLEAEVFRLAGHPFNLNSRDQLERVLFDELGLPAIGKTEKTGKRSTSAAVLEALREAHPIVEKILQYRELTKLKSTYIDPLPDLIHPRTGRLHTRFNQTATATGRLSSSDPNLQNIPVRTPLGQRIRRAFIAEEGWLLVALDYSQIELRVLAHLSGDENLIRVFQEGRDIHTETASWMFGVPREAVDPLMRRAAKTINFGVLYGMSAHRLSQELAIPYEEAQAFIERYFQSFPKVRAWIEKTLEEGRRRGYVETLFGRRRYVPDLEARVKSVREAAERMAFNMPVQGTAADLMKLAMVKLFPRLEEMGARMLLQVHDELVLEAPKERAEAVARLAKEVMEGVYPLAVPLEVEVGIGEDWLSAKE
Telomerase reverse transcriptase, sequence (O14746 whole entry): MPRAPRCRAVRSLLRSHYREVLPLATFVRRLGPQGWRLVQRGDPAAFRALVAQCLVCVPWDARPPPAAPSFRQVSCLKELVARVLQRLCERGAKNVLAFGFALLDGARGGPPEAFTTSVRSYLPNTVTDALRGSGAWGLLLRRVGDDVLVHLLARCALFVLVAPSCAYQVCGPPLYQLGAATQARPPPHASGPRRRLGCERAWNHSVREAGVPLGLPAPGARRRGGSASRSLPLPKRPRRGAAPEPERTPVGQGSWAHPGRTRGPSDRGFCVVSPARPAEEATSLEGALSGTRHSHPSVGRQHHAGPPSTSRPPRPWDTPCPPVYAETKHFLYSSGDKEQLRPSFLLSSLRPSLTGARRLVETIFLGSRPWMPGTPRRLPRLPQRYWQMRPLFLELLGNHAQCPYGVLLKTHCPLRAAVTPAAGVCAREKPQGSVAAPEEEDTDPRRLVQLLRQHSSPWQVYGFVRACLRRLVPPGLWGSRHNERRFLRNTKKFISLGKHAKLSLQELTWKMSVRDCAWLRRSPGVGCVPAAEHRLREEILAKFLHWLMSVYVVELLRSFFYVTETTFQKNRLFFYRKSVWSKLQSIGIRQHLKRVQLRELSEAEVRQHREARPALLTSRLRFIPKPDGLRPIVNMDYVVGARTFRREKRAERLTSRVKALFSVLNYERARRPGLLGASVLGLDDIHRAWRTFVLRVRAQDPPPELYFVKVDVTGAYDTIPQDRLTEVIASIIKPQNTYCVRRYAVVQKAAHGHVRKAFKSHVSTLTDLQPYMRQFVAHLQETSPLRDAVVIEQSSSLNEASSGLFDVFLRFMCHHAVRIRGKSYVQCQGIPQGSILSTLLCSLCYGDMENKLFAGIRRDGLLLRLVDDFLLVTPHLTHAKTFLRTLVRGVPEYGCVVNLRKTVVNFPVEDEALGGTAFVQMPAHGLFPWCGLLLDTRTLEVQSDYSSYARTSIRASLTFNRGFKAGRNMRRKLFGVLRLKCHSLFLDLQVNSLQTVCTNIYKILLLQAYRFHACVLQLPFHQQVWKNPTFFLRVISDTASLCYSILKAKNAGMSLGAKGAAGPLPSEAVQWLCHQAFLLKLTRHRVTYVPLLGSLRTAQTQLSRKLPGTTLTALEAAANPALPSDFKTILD

Broadly, the ΔTm is the change in melting temperature against a reference sample. A word on the EC50: it is the midpoint of the concentration-response curve. By IC50 is commonly meant the concentration at which inhibition is half-maximal. A lower IC50 goes with inhibition by little substance. Regarding `C[C@H](N)C(=O)NCC(=O)Nc1ccc2c(c1)C(=O)c1ccc(NC(=O)CNC(=O)[C@H](C)N)cc1C2=O`, the ΔTm in the assay listed under Homo sapiens [1] turned out to be 9.2 °C; in the assay filed under Homo sapiens [2], 6.1 °C. In addition, the EC50 in assay [3] is over 40 µM; in assay [4] it was 25 µM. Besides, the IC50 with HeLa came out at 17 µM; in assay [5], 43 µM.
Consider `NCCNC(=O)c1ccc2c(c1)C(=O)c1cc(C(=O)NCCN)ccc1C2=O`, for which the ΔTm in the assay listed under Homo sapiens [1] came to 12.9 °C; in the assay listed under Homo sapiens [2], 3.3 °C. The results for the EC50 in assay [3] and in assay [4] were over 40 µM and 15 µM, respectively. The IC50 (with HeLa; in assay [5]) was 100 µM throughout.
As to `NCCNC(=O)c1ccc2c(c1)C(=O)c1ccc(C(=O)NCCN)cc1C2=O`, the ΔTm turned out to be 9 °C in the assay listed under Homo sapiens [1] and 2 °C in the assay filed under Homo sapiens [2]. Also, the results for the EC50 in assay [3] and in assay [4] were 20 µM and 5 µM, respectively. Moreover, the IC50 with HeLa amounted to 40 µM; in assay [5], 86 µM.
With `NCCCC[C@H](N)C(=O)NCCNC(=O)c1ccc2c(c1)C(=O)c1cc(C(=O)NCCNC(=O)[C@@H](N)CCCCN)ccc1C2=O`, the ΔTm in the assay filed under Homo sapiens [1] amounted to 14.7 °C; in the assay filed under Homo sapiens [2], 5.2 °C. Besides, the EC50 is over 40 µM in assay [3] and 3 µM in assay [4]. Further, the IC50 with HeLa is 84 µM; in assay [5], over 100 µM.
